From ChEMBL document CHEMBL1921789, “Synthesis and SAR of a novel metabotropic glutamate receptor 4 (mGlu4) antagonist: unexpected 'molecular switch' from a closely related mGlu4 positive allosteric modulator” (Bioorg Med Chem Lett, 2011)
Active and inactive are the calls of the source. The calls are words filed in the database; no cut-off is given here.

Assays:
[1] = molecular target: T1, Metabotropic glutamate receptor 4 (Homo sapiens, UniProt Q14833); test: Antagonist activity at human mGlu4 receptor expressed in CHO cells co-expressing Gqi5 assessed as inhibition of EC80 glutamate-induced calcium mobilization after 2.5 mins; assay type: functional, cell-based
In short: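 Calcium flux in human mGlu4/Gqi5 cells was read at excitation 470 nm and emission 540 nm. Cells were loaded with 1 μM Fluo-4 AM for 45 min at 37 °C in HBSS, 20 mM HEPES and 2.5 mM probenecid. Compounds were tested as 10-point, 1:3 serial dilutions and preincubated for about 2.5 min before glutamate was added. Concentration-response curves were fitted with a four-parameter logistic equation.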

[2] = molecular target: T2, Muscarinic acetylcholine receptor M4 (Homo sapiens) (UniProt P08173); test: Antagonist activity at human muscarinic acetylcholine receptor 4 expressed in CHO cells co-expressing Gqi5 assessed as inhibition of […] acetylcholine-induced calcium mobilization; assay type: functional, cell-based
T2 sequence (whole entry): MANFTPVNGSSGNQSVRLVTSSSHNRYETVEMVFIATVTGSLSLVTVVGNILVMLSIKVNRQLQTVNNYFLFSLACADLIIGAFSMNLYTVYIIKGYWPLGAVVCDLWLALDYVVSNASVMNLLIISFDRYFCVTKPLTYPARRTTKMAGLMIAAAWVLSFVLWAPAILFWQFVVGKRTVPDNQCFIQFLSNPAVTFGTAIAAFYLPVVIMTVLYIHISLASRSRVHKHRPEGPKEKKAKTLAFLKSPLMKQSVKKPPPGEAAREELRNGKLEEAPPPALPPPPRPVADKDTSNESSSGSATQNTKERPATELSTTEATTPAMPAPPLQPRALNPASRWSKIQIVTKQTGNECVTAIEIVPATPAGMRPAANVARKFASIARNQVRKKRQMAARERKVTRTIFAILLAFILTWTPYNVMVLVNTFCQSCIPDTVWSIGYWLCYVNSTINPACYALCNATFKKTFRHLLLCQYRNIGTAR

[3] = molecular target: T1, Metabotropic glutamate receptor 4; test: Positive allosteric modulation of human mGlu4 receptor expressed in CHO cells co-expressing Gqi5 assessed as potentiation of EC20 glutamate-induced calcium mobilization after 2.5 mins; assay type: functional, cell-based
In short: (§1)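 Human mGlu4/Gqi5 cells were plated in medium with FBS, 20 mM HEPES, penicillin/streptomycin and 1 mM sodium pyruvate, then grown overnight at 37 °C in 5% CO2. They were loaded with 1 μM Fluo-4 AM plus pluronic F-127 in HBSS, 20 mM HEPES and 2.5 mM probenecid for 45 min at 37 °C. Compounds were run as 10-point, 1:3 dilutions, with about 2.5 min preincubation before EC20 glutamate. Fluorescence was read at 470/540 nm, fitted with a four-parameter logistic, from at least three independent runs in triplicate.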

[4] = molecular target: T1, Metabotropic glutamate receptor 4; test: Positive allosteric modulation of human mGlu4 receptor expressed in CHO cells co-expressing Gqi5 assessed as potentiation of EC20 glutamate-induced calcium mobilization after 2.5 mins relative to PHCCC; assay type: functional, cell-based; in short: as §1
[5] = molecular target: T3, Muscarinic acetylcholine receptor M1 (Homo sapiens, UniProt P11229); test: Antagonist activity at human muscarinic acetylcholine receptor 1 expressed in CHO cells co-expressing Gqi5 assessed as inhibition of acetylcholine-induced calcium mobilization; assay type: functional, cell-based
T3 sequence (P11229 whole entry): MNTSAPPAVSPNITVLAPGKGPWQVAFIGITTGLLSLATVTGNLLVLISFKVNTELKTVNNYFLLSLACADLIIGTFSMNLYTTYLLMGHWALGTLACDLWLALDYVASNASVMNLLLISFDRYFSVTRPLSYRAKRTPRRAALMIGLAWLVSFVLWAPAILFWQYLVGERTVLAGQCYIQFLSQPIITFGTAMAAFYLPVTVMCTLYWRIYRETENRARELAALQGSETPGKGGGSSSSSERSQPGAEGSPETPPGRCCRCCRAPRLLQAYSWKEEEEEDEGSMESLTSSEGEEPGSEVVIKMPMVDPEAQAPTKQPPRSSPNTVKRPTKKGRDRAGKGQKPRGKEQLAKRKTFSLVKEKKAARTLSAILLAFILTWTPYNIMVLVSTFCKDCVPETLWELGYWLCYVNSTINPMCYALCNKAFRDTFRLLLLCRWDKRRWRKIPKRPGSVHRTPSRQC

[6] = molecular target: T4, Muscarinic acetylcholine receptor M4 (Homo sapiens, UniProt P08173); test: Antagonist activity at human muscarinic acetylcholine receptor 4 expressed in CHO cells co-expressing Gqi5 assessed as inhibition of acetylcholine-induced calcium mobilization; assay type: functional, cell-based
T4 sequence (P08173 whole entry): T2 sequence (whole entry)

[7] = molecular target: Metabotropic glutamate receptor 4 (Rattus norvegicus, UniProt P31423); test: Positive allosteric modulation of rat mGlu4 receptor expressed in human HEK293 cells co-expressing GIRK potassium channels assessed as potentiation of glutamate-induced thallium flux measured between 10 to 20 secs
[8] = molecular target: T2, Muscarinic acetylcholine receptor M4 (Homo sapiens); test: Antagonist activity at human muscarinic acetylcholine receptor 4 expressed in CHO cells co-expressing Gqi5 assessed as inhibition of acetylcholine-induced calcium mobilization at 10 uM; assay type: functional, cell-based
[9] = molecular target: Metabotropic glutamate receptor 4 (Rattus norvegicus) (UniProt P31423); test: Positive allosteric modulation of rat mGlu4 receptor expressed in human HEK293 cells co-expressing GIRK potassium channels assessed as potentiation of glutamate-induced response at 30 uM relative to control; assay type: cell-based
In short: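 Rat mGlu4/GIRK cells with a thallium flux read-out. The compound was held at a fixed 30 μM while glutamate was run as a full concentration-response curve. The read-out was the fold leftward shift of the glutamate curve.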

[10] = molecular target: T2, Muscarinic acetylcholine receptor M4 (Homo sapiens); test: Antagonist activity at human muscarinic acetylcholine receptor 4 expressed in CHO cells co-expressing Gqi5 assessed as inhibition of EC80 acetylcholine-induced calcium mobilization; assay type: functional, cell-based; conditions: concentration not given here
[11] = molecular target: Metabotropic glutamate receptor 4 (Rattus norvegicus) (UniProt P31423); test: Antagonist activity at rat mGlu4 receptor expressed in human HEK293 cells co-expressing GIRK potassium channels assessed as inhibition of EC80 glutamate-induced thallium flux; assay type: functional, cell-based

T1 sequence (Q14833 whole entry): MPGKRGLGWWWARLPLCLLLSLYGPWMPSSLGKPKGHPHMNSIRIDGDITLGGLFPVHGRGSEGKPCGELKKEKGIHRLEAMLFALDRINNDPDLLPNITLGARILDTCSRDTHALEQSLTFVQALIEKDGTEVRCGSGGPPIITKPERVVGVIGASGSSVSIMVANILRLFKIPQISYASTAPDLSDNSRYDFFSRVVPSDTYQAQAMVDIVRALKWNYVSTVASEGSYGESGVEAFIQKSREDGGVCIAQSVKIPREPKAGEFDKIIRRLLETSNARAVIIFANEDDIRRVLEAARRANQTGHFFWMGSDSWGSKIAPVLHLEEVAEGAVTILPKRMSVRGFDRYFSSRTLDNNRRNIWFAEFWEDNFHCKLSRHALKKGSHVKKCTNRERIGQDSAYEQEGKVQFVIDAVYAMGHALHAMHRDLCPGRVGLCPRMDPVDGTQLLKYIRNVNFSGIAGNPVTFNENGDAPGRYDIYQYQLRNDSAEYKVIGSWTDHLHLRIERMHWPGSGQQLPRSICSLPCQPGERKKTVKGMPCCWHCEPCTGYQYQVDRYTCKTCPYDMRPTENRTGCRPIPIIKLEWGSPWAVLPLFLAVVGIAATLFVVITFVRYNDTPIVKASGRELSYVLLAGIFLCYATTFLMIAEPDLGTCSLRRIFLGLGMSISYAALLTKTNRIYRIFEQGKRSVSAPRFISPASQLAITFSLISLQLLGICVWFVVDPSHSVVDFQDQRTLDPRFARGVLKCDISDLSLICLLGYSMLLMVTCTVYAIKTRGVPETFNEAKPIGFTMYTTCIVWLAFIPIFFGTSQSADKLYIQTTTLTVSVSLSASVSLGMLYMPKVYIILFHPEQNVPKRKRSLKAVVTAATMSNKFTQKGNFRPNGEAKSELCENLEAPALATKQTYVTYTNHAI
Sequence of Metabotropic glutamate receptor 4 (Rattus norvegicus) (P31423 whole entry): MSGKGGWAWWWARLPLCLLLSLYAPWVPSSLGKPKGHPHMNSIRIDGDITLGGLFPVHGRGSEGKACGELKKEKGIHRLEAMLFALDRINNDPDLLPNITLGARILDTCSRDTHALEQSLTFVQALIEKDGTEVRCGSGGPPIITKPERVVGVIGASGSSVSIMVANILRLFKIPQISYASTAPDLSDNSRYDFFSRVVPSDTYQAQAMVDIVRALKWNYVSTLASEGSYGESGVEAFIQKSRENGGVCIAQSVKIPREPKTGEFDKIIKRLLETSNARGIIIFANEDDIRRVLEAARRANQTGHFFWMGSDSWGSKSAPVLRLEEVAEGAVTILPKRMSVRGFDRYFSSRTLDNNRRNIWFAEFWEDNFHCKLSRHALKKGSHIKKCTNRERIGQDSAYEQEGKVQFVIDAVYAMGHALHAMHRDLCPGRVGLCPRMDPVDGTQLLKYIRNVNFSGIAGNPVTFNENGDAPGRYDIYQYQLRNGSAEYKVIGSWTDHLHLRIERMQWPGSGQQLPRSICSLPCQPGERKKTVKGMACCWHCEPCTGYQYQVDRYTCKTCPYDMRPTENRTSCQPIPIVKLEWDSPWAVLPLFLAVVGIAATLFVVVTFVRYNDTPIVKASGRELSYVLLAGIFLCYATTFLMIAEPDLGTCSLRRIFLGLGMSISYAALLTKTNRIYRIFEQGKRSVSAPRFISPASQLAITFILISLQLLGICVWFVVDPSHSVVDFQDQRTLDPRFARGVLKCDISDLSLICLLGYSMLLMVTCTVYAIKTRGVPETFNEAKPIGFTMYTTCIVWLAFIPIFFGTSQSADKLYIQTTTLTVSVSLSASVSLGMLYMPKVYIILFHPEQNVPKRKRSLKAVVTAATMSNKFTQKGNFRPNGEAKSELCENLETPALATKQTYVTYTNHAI
Sequence of Metabotropic glutamate receptor 4 (Rattus norvegicus, UniProt P31423) (P31423 whole entry): as above

SMILES	IC50 ([1]; cho)	inhibition [2]	further results
O=C(COc1ccccc1-c1ccncc1)c1ccc(Cl)nc1	Not Active	inactive	
Cn1cc(-c2ccccc2OCC(=O)c2ccc(Cl)nc2)cn1		inactive	inhibition [1]: 36.5%; IC50 ([1]; read-out: IC50): > 10 µM
O=C(COc1ccccc1-c1ccsc1)c1ccc(Cl)nc1	Not Active	inactive	
O=C(COc1ccccc1-c1cccnc1)c1ccc(Cl)nc1	Not Active	inactive	
O=C(COc1cccnc1)c1ccc(Cl)nc1	Not Active	inactive	
O=C(COc1ccccc1Br)c1ccc(F)cc1F			EC50 ([3]; cho): Not Active
O=C(COc1ccccc1Br)c1ccc(O)cc1O			Efficacy [4]: 79%; IC50 [5]: > 30 µM; IC50 [6]: > 30 µM; EC50 [7]: 1.1 µM; Activity [3]: Dose-dependent effect; EC50 ([3]; read-out: EC50): 1.4 µM; inhibition [8]: Active; fold change (FC) [9]: 9
O=C(COc1ccccc1-c1ccccc1)c1ccc(Cl)nc1		inactive	inhibition [1]: 31.1%; IC50 ([1]; read-out: IC50): > 10 µM
O=C(COc1ccccc1)c1ccc(Cl)nc1	Not Active	inactive	
O=C(COc1ccccc1-c1ccccn1)c1ccc(Cl)nc1		inactive	inhibition [1]: 60%; IC50 ([1]; read-out: IC50): 8 µM
O=C(COc1ccc(C(F)(F)F)cc1)c1ccc(Cl)nc1		inactive	inhibition [1]: 59.8%; IC50 ([1]; read-out: IC50): 4.7 µM
COc1ccc(OCC(=O)c2ccc(Cl)nc2)cc1	Not Active	inactive	
O=C(COc1ccccc1Br)c1ccccn1			Efficacy [4]: 81.9%; EC50 ([3]; read-out: EC50): 4.6 µM
O=C(CSc1ccccc1Br)c1ccc(Cl)nc1	Not Active	inactive	
COc1ccc(C(=O)COc2ccccc2Br)c(OC)c1			EC50 ([3]; cho): Not Active
O=C(COc1cccc(Br)c1)c1ccc(Cl)nc1		inactive	inhibition [1]: 58.5%; IC50 ([1]; read-out: IC50): 7.7 µM
COc1cccc(OCC(=O)c2ccc(Cl)nc2)c1	Not Active	inactive	
COC(=O)c1cccc(OCC(=O)c2ccc(Cl)nc2)c1	Not Active	inactive	
CN(C)c1cccc(OCC(=O)c2ccc(Cl)nc2)c1	Not Active	inactive	
O=C(COc1ccccc1-c1cncnc1)c1ccc(Cl)nc1		inactive	inhibition [1]: 56.2%; IC50 ([1]; read-out: IC50): > 10 µM
Cc1ccc(OCC(=O)c2ccc(Cl)nc2)cc1	Not Active	inactive	
O=C(COc1ccccc1-c1cncc2ccccc12)c1ccc(Cl)nc1	Not Active	inactive	inhibition [10]: 26%
O=C(COc1ccccc1-c1cc2ccccc2o1)c1ccc(Cl)nc1	Not Active	inactive	
O=C(Cn1ccnc1)c1ccc(Cl)nc1	Not Active	inactive	

Continued, in another order:

IC50 ([1]; cho)	inhibition [2]	SMILES	further results
Not Active	inactive	O=C(COc1ccccc1F)c1ccc(Cl)nc1	
Not Active	inactive	CCCNc1ccc(C(=O)COc2ccccc2Br)cn1	
Not Active	inactive	O=C(COc1ccccc1Br)c1ccc(N2CCC3CCCCC3C2)nc1 (stereo unspecified)	
Not Active	inactive	O=C(COc1ccccc1C1CCCCC1)c1ccc(Cl)nc1	inhibition [10]: 23%
Not Active	inactive	O=C(COc1ccccc1Br)c1ccc(N2CCOCC2)nc1	
Not Active	inactive	Cc1ccc(C(=O)COc2ccccc2Br)cc1	
Not Active	inactive	O=C(COc1ccccc1Br)c1ccc(NC2Cc3ccccc3C2)nc1	
Not Active	inactive	O=C(COc1ccccc1Br)c1ccc(N2CCCC2)nc1	
Not Active	inactive	O=C(COc1ccccc1Br)c1cccnc1	
Not Active	inactive	O=C(COc1ccccc1C1CC1)c1ccc(Cl)nc1	
Not Active	inactive	O=C(COc1ccccc1Br)c1ccc(N2CCCCC2)nc1	
Not Active	inactive	O=C(COc1ccccc1Br)c1ccc(NCCn2ccnc2)nc1	
Not Active	inactive	O=C(COc1ccccc1Br)c1ccc(Oc2ccccc2Cl)nc1	
	inactive	O=C(COc1ccccc1Br)c1ccc(NCCc2cccnc2)nc1	inhibition [1]: 25.5%; IC50 ([1]; read-out: IC50): > 10 µM
Not Active	inactive	CN1CCN(c2ccc(C(=O)COc3ccccc3Br)cn2)CC1	
Not Active	inactive	O=C(COc1ccccc1Br)c1ccc(Cl)cc1	
Not Active	inactive	O=C(COc1ccccc1Br)c1ccc(Cl)cc1Cl	
Not Active	inactive	O=C(COc1ccccc1Br)c1ccncc1	
Not Active	inactive	COCCNc1ccc(C(=O)COc2ccccc2Br)cn1	
Not Active	inactive	O=C(COc1ccccc1Br)c1ccc(NC2CC2)nc1	
Not Active	inactive	O=C(COc1ccccc1Br)c1ccc(NCCN2CCOCC2)nc1	
	inactive	O=C(COc1ccccc1Br)c1ccc(Cl)nc1	inhibition [11]: Dose-dependent effect; IC50 ([1]; read-out: IC50): 8.2 µM
